pEC50, pKi: −log10 of the molar value.

Results on 20 compounds are retold here after ChEMBL document CHEMBL1134370, “Pharmacophore analysis of the nuclear oxysterol receptor LXRalpha” (J Med Chem, 2001).

Assay [1] has as its target T1, Oxysterols receptor LXR-alpha (Homo sapiens) (UniProt Q13133).
T1 sequence (whole entry): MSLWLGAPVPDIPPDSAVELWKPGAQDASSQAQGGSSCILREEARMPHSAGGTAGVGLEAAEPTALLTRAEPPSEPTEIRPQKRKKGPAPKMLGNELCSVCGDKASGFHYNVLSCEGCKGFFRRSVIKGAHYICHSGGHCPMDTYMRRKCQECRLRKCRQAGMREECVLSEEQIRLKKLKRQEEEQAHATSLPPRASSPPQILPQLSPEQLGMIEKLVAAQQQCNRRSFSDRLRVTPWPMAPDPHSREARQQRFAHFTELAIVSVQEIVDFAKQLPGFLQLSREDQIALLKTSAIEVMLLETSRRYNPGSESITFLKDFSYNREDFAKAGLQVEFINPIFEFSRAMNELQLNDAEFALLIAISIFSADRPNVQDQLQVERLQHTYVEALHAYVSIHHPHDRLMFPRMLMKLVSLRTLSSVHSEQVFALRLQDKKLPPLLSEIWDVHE
The assay is described as follows: Tested for its ability to activate Liver X receptor-alpha expressed as Relative efficacy determined by maximal increase in relative fluorescence in LiSA. The method, boiled down:
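Human LXRα ligand-binding domain (aa 183-447) with a His tag, expressed in E. coli, biotinylated and coupled to streptavidin-allophycocyanin. A biotinylated SRC1 peptide (aa 675-699) was coupled to streptavidin-europium. Final concentrations: 10 nM protein and peptide in pH 7.5 MOPS buffer, compound 1 nM–100 µM. Incubated 2-4 h at room temperature; time-resolved FRET read at 665 nm. Efficacy is the maximal fluorescence increase relative to 24(S),25-epoxycholesterol.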

Assay [2] deals with T2, Oxysterols receptor LXR-alpha (Homo sapiens, UniProt Q13133).
T2 sequence (Q13133 whole entry): T1 sequence (whole entry)
The assay is described as follows: Concentration required for half maximal activity was calculated in human nuclear oxysterol receptor liver X receptor-alpha in LiSA. The method, boiled down: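 Human LXRα ligand-binding domain (aa 183-447) with His tag, expressed in E. coli, purified and biotinylated. Protein and biotinylated SRC1 peptide (aa 675-699) were pre-bound to streptavidin-APC and streptavidin-europium. The final mix (10 nM each) was read by TR-FRET at 665 nm after 2-4 h at room temperature. Compounds 1 nM-100 µM; EC50 from half-maximal fluorescence, n = 3, standard error.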

Assay [3] concerns the target T2, Oxysterols receptor LXR-alpha. The assay is described as follows: Binding affinity towards LXR alpha receptor was determined in a competition binding assay.
The target in assay [4] is T1, Oxysterols receptor LXR-alpha (Homo sapiens). The assay can be described thus: Tested for its ability to activate Liver X receptor-alpha expressed as Relative efficacy determined by maximal increase in relative fluorescence in LiSA by 100 uM. The method, boiled down: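 TR-FRET ligand-sensing assay of SRC1 peptide recruitment to biotinylated human LXRα LBD (aa 183-447, E. coli), 10 nM each in MOPS/NaF buffer pH 7.5. Run at room temperature for 2-4 h, read at 665 nm. Relative efficacy is the maximal increase in relative fluorescence compared with 24(S),25-epoxycholesterol. Compounds tested up to 100 µM.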

By pEC50 is commonly meant the EC50 on a negative log10 scale, so that one unit is a factor of ten. As to `C[C@H](CC[C@H]1OC1(C)C)[C@H]1CC[C@H]2[C@@H]3CC=C4C[C@@H](O)CC[C@]4(C)[C@H]3CC[C@]12C`, the RE in assay [1] came to 1. In addition, the pEC50 in assay [2] was 6.17. In turn, `CC(C)C(=O)NC[C@@H](C)[C@H]1CC[C@H]2[C@@H]3CC=C4C[C@@H](O)CC[C@]4(C)[C@H]3CC[C@]12C` showed an RE in assay [1] below 0.1.

The pKi is −log10 of the Ki, conventionally taken in molar units. Lower therefore signals a large Ki. For the compound `CC(C)CC[C@H](O)[C@@H](C)[C@H]1CC[C@H]2[C@@H]3CC=C4C[C@@H](O)CC[C@]4(C)[C@H]3CC[C@]12C`, the pKi in assay [3] was 6.74. In assay [4], this compound displayed an RE below 0.1.

In turn, `CC(C)CC[C@@H](O)[C@@H](C)[C@H]1CC[C@H]2[C@@H]3CC=C4C[C@@H](O)CC[C@]4(C)[C@H]3CC[C@]12C` [22(R)-HYDROXYCHOLESTEROL] gave an RE in assay [1] of 0.85. In addition, the pEC50 in assay [2] was 6.49. `C[C@H](CCC(=O)O)[C@H]1CC[C@H]2[C@@H]3CC=C4C[C@@H](O)CC[C@]4(C)[C@H]3CC[C@]12C` yielded an RE in assay [1] of 0.2. Also, the pEC50 in assay [2] was 5.52. For `C[C@H](CNC(=O)N(C)C)[C@H]1CC[C@H]2[C@@H]3CC=C4C[C@@H](O)CC[C@]4(C)[C@H]3CC[C@]12C`, the RE in assay [1] was below 0.1. Compound `CNC(=O)CC[C@@H](C)[C@H]1CC[C@H]2[C@@H]3CC=C4C[C@@H](O)CC[C@]4(C)[C@H]3CC[C@]12C` displayed an RE in assay [1] of 0.55. Besides, the pEC50 in assay [2] is 6.14. The matching figures for `CC(C)C(=O)CC[C@@H](C)[C@H]1CC[C@H]2[C@@H]3CC=C4C[C@@H](O)CC[C@]4(C)[C@H]3CC[C@]12C`: 1.3 and 6.74. Taken in the same sequence, the figures for `C[C@H](CC[C@@H]1OC1(C)C)[C@H]1CC[C@H]2[C@@H]3CC=C4C[C@@H](O)CC[C@]4(C)[C@H]3CC[C@]12C` [24(S),25-EPOXYCHOLESTEROL] were 1 and 6.34. Taken in the same sequence, the figures for `CC(C)[C@H](O)CC[C@@H](C)[C@H]1CC[C@H]2[C@@H]3CC=C4C[C@@H](O)CC[C@]4(C)[C@H]3CC[C@]12C` were 0.85 and 6.66.

Compound `C[C@H](CCC(=O)N(C)C)[C@H]1CC[C@H]2[C@@H]3CC=C4C[C@@H](O)CC[C@]4(C)[C@H]3CC[C@]12C` returned an RE in assay [1] of 1.4. In addition, in assay [2], the pEC50 is 6.77. The matching figures for `CC(C)[C@@H](O)CC[C@@H](C)[C@H]1CC[C@H]2[C@@H]3CC=C4C[C@@H](O)CC[C@]4(C)[C@H]3CC[C@]12C`: 1 and 6.89.

Consider `C[C@@H](CO)CCC[C@@H](C)[C@H]1CC[C@H]2[C@@H]3CC=C4C[C@@H](O)CC[C@]4(C)[C@H]3CC[C@]12C`, for which the RE in assay [1] came to 0.3. Also, the pEC50 in assay [2] was 6.60.

In assay [1], `COC(=O)CC[C@@H](C)[C@H]1CC[C@H]2[C@@H]3CC=C4C[C@@H](O)CC[C@]4(C)[C@H]3CC[C@]12C` came in with an RE of 1.1. Besides, in assay [2], the pEC50 was 6.98. The matching figures for `CC(C)C[C@H](O)C[C@@H](C)[C@H]1CC[C@H]2[C@@H]3CC=C4C[C@@H](O)CC[C@]4(C)[C@H]3CC[C@]12C`: 0.7 and 5.23. For `C[C@H](C[C@@H](CO)C(C)(C)O)[C@H]1CC[C@H]2[C@@H]3CC=C4C[C@@H](O)CC[C@]4(C)[C@H]3CC[C@]12C`, in assay [1], the RE was below 0.1. Compound `C[C@H](CCCC(C)(C)O)[C@H]1CC[C@H]2[C@@H]3CC=C4C[C@@H](O)CC[C@]4(C)[C@H]3CC[C@]12C` had an RE in assay [1] of 0.35. Moreover, in assay [2], the pEC50 is 5.94.

For the compound `CC(C)CCC[C@](C)(O)[C@H]1CC[C@H]2[C@@H]3CC=C4C[C@@H](O)CC[C@]4(C)[C@H]3CC[C@@]21C`, the RE in assay [1] was 1. Also, in assay [2], the pEC50 was 6.33. For `CC(C)C[C@@H](O)C[C@@H](C)[C@H]1CC[C@H]2[C@@H]3CC=C4C[C@@H](O)CC[C@]4(C)[C@H]3CC[C@]12C`, in assay [1], the RE is below 0.1. Consider `CC(C)CCC[C@@H](C)[C@H]1CC[C@H]2[C@@H]3CC=C4C[C@@H](O)CC[C@]4(C)[C@H]3CC[C@]12C`, for which the RE in assay [1] is below 0.1.
